Here are results for one compound from ChEMBL document CHEMBL3259690, “Synthesis, structure-activity relationships, and biological studies of chromenochalcones as potential antileishmanial agents” (J Med Chem, 2014).

A short description of data set [1]: Cmax in Syrian golden hamster at 100 mg/kg, po administered via gavage as single dose by HPLC-UV analysis. The class given is ADME, organism-based, Mesocricetus auratus. Set-up: dose 100 mg/kg, route oral. Conditions: in vivo. In a few lines: (§1)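 Male Syrian golden hamsters (100 ± 15 g) given a single oral dose of 100 mg/kg. Plasma stored at −70 °C and assayed by HPLC-UV. Concentration–time profiles analysed non-compartmentally; values mean ± SD.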

Data set [2] deals with Syrian golden hamster. Put plainly: Toxicity in Syrian golden hamster at 100 mg/kg, po administered via gavage as single dose. The conditions noted are these: in vivo. Format: organism-based, Mesocricetus auratus. Set-up: dose 100 mg/kg, route oral.
Data set [3] concerns Leishmania donovani. Put plainly: Induction of apoptosis in Leishmania donovani MHOM/IN/80/Dd8 promastigotes assessed as drop in mitochondrial membrane potential at 0.78 uM after 48 hrs by JC-1 dye based flow cytometry (reference value: 5.87%). The class given is functional. For orientation: Flow cytometry measures light scatter and fluorescence of single cells or particles in a stream.

Data set [4] in a line: Terminal half life in Syrian golden hamster at 100 mg/kg, po administered via gavage as single dose by HPLC-UV analysis. Set-up: dose 100 mg/kg, route oral. Conditions: in vivo, read-out: beta t1/2 (converted). Format: ADME, organism-based, Mesocricetus auratus. A digest of the protocol: as §1
In data set [5] the test system is Leishmania donovani. Put plainly: Antileishmanial activity against Leishmania donovani MHOM/IN/80/Dd8 amastigotes infected in syrian golden hamster assessed as decrease in parasite count in spleen at 100 mg/kg/day, po for 5 days measured on day 7 after last dose administration by giemsa staining. Format: functional. The conditions noted are these: MHOM/IN/80/Dd8, Spleen. A digest of the protocol:
(§2)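 Golden hamsters of either sex infected intracardially with 1 × 10⁷ L. donovani Dd8 amastigotes. After 15−20 days, pretreatment spleen biopsy; animals with +1 grade infection (5−10 amastigotes/100 spleen cell nuclei) used, 5−6 per compound. Aqueous suspensions dosed IP or PO for 5−10 consecutive days starting 2 days after biopsy. Splenic biopsies on day 7 and 28 after last dose, Giemsa counts; PI = 100 − [(ANAT×100)/(INAT×TIUC)].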

In data set [6] the test system is Leishmania donovani. Put plainly: Antileishmanial activity against Leishmania donovani MHOM/IN/80/Dd8 amastigotes infected in syrian golden hamster assessed as decrease in parasite count in spleen at 50 mg/kg/day, po for 5 days measured on day 7 after last dose administration by giemsa staining. The conditions noted are these: MHOM/IN/80/Dd8, Spleen. The class given is functional. A digest of the protocol:
as §2

Data set [7] can be described thus: Half life in syrian golden hamster liver S9 fraction at 10 uM in presence of NADPH. The class given is ADME, subcellular, Mesocricetus auratus. A digest of the protocol: (§3)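 Hamster liver S9 (2 mg/mL protein), 50 mM Tris, 20 mM MgCl₂, 2 mM NADPH preincubated 10 min, then compound added at 10 μM final (1% organic) at 37 °C in triplicate. Sampled 0−60 min; no-NADPH control sampled at 0, 15, 30 and 60 min. Quenched with ice-cold methanol, extracted by LLE. Data as % parent remaining versus 0 min; testosterone as positive control.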

The nature of data set [8]: Selectivity index, ratio of CC50 for African green monkey Vero cells to IC50 for Leishmania donovani MHOM/IN/80/Dd8 intracellular amastigote form expressing luciferase gene infected in mouse J774A1 cells. The class given is functional, J774.A1. In a few lines: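 Ratio of CC₅₀ in Vero cells (72 h MTT) to IC₅₀ against luciferase-expressing amastigotes in J774A.1 macrophages (72 h luminescence).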

Data set [9] concerns Leishmania donovani. Put plainly: Induction of early apoptosis in Leishmania donovani MHOM/IN/80/Dd8 promastigotes at 0.78 uM after 24 hrs by Annexin V-FITC/propidium iodide staining based flow cytometry (reference value: 13.70%). The class given is functional.
Data set [10] concerns Leishmania donovani. Put plainly: Induction of apoptosis in Leishmania donovani MHOM/IN/80/Dd8 promastigotes assessed as drop in mitochondrial membrane potential at 0.78 uM after 72 hrs by JC-1 dye based flow cytometry (reference value: 5.87%). Format: functional.
The test system of data set [11] is Leishmania donovani. Put plainly: Induction of early apoptosis in Leishmania donovani MHOM/IN/80/Dd8 promastigotes at 0.78 uM after 12 hrs by Annexin V-FITC/propidium iodide staining based flow cytometry (reference value: 13.70%). The class given is functional.
Data set [12] is described as follows: AUC (0 to infinity) in Syrian golden hamster at 100 mg/kg, po administered via gavage as single dose by HPLC-UV analysis. The conditions noted are these: plasma. The class given is ADME, organism-based, Mesocricetus auratus. Set-up: time infinity, dose 100 mg/kg, route oral.
In data set [13] the test system is J774.A1. Put plainly: Decrease in IL-10 production in mouse J774A1 cells infected with Leishmania donovani at IC50 concentration after 24 hrs by sandwich ELISA relative to control. Format: functional. In a few lines: (§4)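 J774A.1 macrophages (1 × 10⁶) infected with Leishmania at 1:10, treated in 6-well plates at the compound's IC₅₀ concentration, 37 °C, CO₂. Supernatants from normal, infected-untreated and infected-treated cells collected after 24 h. IL-12, TNF-α, IL-10 and TGF-β measured by sandwich ELISA at 450 nm, in pg/mL. Two independent experiments in duplicate, mean ± SD; Student's t test against infected control.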
A general note: An ELISA detects its analyte on a solid surface through an enzyme-linked reagent.

Data set [14] in a line: In vitro metabolic stability in syrian golden hamster liver S9 fraction at 10 uM in absence of NADPH. The class given is ADME, Mesocricetus auratus. Conditions: s9, 10 µM. A digest of the protocol:
as §3

For data set [15], the system named is Leishmania donovani. Put plainly: Induction of apoptosis in Leishmania donovani MHOM/IN/80/Dd8 promastigotes assessed as drop in mitochondrial membrane potential at 0.78 uM after 6 hrs by JC-1 dye based flow cytometry (reference value: 5.87%). The class given is functional.
The subject of data set [16] is Leishmania donovani. Put plainly: Induction of early apoptosis in Leishmania donovani MHOM/IN/80/Dd8 promastigotes at 0.78 uM after 72 hrs by Annexin V-FITC/propidium iodide staining based flow cytometry (reference value: 13.70%). The class given is functional.
A short description of data set [17]: Apparent oral clearance in Syrian golden hamster at 100 mg/kg, po administered via gavage as single dose by HPLC-UV analysis. The class given is ADME, organism-based, Mesocricetus auratus. Set-up: dose 100 mg/kg, route oral. The conditions noted are these: in vivo. A digest of the protocol: as §1
Data set [18] addresses Albumin (Bos taurus, UniProt P02769). Put plainly: Binding affinity to bovine serum albumin at 1 mmol/L by fluorescence spectrophotometer analysis. Format: ADME. Conditions: cattle, isolated protein, 1000 µM. A digest of the protocol: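 BSA at 1.00 × 10⁻⁵ mol/L in 0.10 M Tris-HCl, pH 7.4, titrated with successive additions of 1.00 × 10⁻³ mol/L compound stock. Excitation at 280 nm, emission recorded 300−450 nm. Quenching analysed by Stern–Volmer and modified Stern–Volmer equations (τ₀ = 10⁻⁸ s).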

Data set [19] has as its system Leishmania donovani. Put plainly: Induction of apoptosis in Leishmania donovani MHOM/IN/80/Dd8 promastigotes assessed as drop in mitochondrial membrane potential at 0.78 uM after 24 hrs by JC-1 dye based flow cytometry (reference value: 5.87%). Format: functional.
Data set [20] relates to Leishmania donovani. Put plainly: Induction of early apoptosis in Leishmania donovani MHOM/IN/80/Dd8 promastigotes at 0.78 uM after 6 hrs by Annexin V-FITC/propidium iodide staining based flow cytometry (reference value: 13.70%). Format: functional.
Data set [21] deals with J774.A1. Put plainly: Decrease in TGF-beta production in mouse J774A1 cells infected with Leishmania donovani at IC50 concentration after 24 hrs by sandwich ELISA relative to control. The class given is functional. In a few lines: as §4
A short description of data set [22]: Stability of the compound in simulated intestinal fluid assessed as compound degradation at 10 uM by HPLC-UV analysis. The class given is physicochemical. Conditions: read-out: Drug degradation. In a few lines:
(§5)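 Simulated gastric and intestinal fluids made to USP specifications. Compound at 10 μM incubated in SGF sampled at 0, 15, 30 and 60 min, and in SIF at 0, 30, 60, 90 and 120 min. Mean ± SEM.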

The nature of data set [23]: Stability of the compound in simulated gastric fluid at 10 uM by HPLC-UV analysis. Format: physicochemical. Conditions: simulated gi fluid. In a few lines:
as §5

Sequence of Albumin (P02769 whole entry): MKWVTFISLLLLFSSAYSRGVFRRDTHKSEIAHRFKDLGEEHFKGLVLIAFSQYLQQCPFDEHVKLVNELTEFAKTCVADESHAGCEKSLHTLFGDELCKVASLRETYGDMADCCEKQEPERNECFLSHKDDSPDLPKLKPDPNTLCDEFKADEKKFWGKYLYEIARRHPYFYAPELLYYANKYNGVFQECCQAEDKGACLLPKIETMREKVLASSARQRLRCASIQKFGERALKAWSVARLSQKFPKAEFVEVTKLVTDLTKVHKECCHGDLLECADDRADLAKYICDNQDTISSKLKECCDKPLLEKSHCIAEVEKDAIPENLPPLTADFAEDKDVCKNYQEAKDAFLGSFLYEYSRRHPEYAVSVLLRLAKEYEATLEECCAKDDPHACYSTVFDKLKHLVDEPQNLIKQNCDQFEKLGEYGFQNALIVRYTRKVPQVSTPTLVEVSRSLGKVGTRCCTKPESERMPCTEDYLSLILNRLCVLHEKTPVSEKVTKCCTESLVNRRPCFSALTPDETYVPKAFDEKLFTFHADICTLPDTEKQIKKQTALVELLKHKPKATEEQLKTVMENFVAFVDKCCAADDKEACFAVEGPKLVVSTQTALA

By Cmax is commonly meant the highest concentration seen after dosing. By inhibition in vivo is commonly meant the share of the control response that was lost under treatment. As usually defined, the AUC(0-inf) is total exposure, with the tail of the curve extrapolated. Usually CL/F stands for the apparent clearance, not corrected for the fraction that reaches the circulation. On to `CC(C)=CCCC1(C)C=Cc2c(ccc(C(=O)/C=C/c3cccnc3)c2O)O1` (centres undefined), for which the concentration in data set [1] peaked (Cmax) at 820 ng/mL. Moreover, the Activity result is on record as “Non-toxic” in data set [2]; 61.67% in [3]; 30.79% in data set [9]; 69.59% in data set [10]; 28.93% in data set [11]; 10.47% in [15]. Besides, the Activity turned out to be 66.14% in data set [16], 31.88% in data set [19] and 27.04% in data set [20]. Also, in [4], the half-life is 7.4 h. For the same compound, the inhibition in vivo at 100 mg/kg/day in data set [5] amounted to 84.7%. For the same compound, in data set [6], the inhibition in vivo at 50 mg/kg/day is 49%. For the same compound, the half-life at 10 µM in data set [7] worked out at 0.63 h. The “Ratio CC50/IC50” value in data set [8] came to 7.5. The compound further returned an AUC(0-inf) in [12] of 3700 ng·h/mL. For the same compound, the “fold change (FC)” value in [13] turned out to be 7.11; in [21], 4.08. The Stability result in [14] and in data set [23] was “Stable” in each case. The CL/F in data set [17] was 464 mL/min/kg. The KSV in data set [18] stood at 2.7 ×10⁵ L/mol. In addition, in data set [18], the Kq is on record as 2.7 ×10¹³ L/mol/s. In data set [22], the degraded at 10 µM was 30%.
